MC4R antag cAMP: human MC4R antagonism in cAMP assay; P32245; MC4R-expressing cells, MTII-stimulated cAMP, LANCE TR-FRET; inhibition, % at 6.5 µM; hit rate 0.48% among 360,000; AID 540295;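 active means inhibition above its plate's cutoff, the mean of tested wells on that plate plus 3 SD, cut at about 29% in these data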
Target sequence (P32245 whole entry, looked up): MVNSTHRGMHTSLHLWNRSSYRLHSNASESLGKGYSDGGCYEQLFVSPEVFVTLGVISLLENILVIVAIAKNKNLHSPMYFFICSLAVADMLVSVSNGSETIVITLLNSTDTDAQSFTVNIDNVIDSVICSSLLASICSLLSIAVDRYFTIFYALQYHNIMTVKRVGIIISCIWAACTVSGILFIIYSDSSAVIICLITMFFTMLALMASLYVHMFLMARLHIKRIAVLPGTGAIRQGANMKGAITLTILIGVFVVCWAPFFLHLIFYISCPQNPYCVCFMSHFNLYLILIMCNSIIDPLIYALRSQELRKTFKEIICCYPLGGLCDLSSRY
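system = U2OS cells with stable human MC4R expression | also added = Melanotan II challenge after compound preincubation | dosing = one concentration, 6.5 µM nominal | incubation = compound 30 min, challenge 1 h, detection 1 h | measured by = TR-FRET with Eu-cAMP and labeled anti-cAMP, 671 nm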
MC4R barr agon: agonists of human melanocortin 4 receptor (MC4R) beta-arrestin. P32245. U2OS MC4R beta-arrestin complementation, luminescence; percent of melanotan II response, DMSO zero. activation, % at 8.9 µM. hit rate 0.98% among 360,000;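 active means activation above a per-plate cutoff, the mean activation of sample wells on that plate plus 3 SD, cut at about 8% in these data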
EBI2 block: blocks human EBI2 receptor beta-arrestin signaling. P32249. EBI2 beta-arrestin recruitment, luminescence, 7a,25-OHC stimulated. inhibition, % at 5 µM. hit rate 0.81% among 360,000; in the data active means inhibition above about 38%;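 further: enzyme fragment complementation signal reports receptor beta-arrestin coupling in cells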
Target sequence (P32249 whole entry, looked up, the tested form may be a part): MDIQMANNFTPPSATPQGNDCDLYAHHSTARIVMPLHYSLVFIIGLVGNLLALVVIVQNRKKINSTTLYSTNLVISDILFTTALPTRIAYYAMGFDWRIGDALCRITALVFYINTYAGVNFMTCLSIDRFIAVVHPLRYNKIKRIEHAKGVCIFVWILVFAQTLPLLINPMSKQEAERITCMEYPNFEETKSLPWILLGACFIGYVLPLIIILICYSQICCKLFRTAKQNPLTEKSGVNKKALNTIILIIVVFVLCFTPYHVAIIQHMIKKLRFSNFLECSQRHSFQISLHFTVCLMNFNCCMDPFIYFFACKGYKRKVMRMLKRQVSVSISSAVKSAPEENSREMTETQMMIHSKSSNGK
Myeloid diff 2: compounds promoting myeloid differentiation; ER-HoxA9 myeloid progenitors, lysozyme-GFP differentiation, flow cytometry; calls only at 10 µM; hit rate 1% among 360,000; AID 624256;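 active means normalized GFP-positive differentiation at or above the plate's own cutoff, the solvent-only control mean plus 3 SD; inconclusive means no clear call, values can overlap the other calls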;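 further: cells exposed to compound for four days before flow analysis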
Granule exo inh: blocks lytic granule exocytosis. TALL-104 LAMP-1 surface exposure, flow cytometry; cells stimulated with thapsigargin and PMA. inhibition, % at 10 µM. hit rate 0.66% among 360,000;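 active means inhibition above about 55%, limit read from the data; inconclusive means no clear call, values can overlap the other calls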
MC4R barr conf: human MC4R beta-arrestin agonism confirmation. shares compounds with MC4R barr agon. U2OS MC4R beta-arrestin recruitment, luminescence; scaled DMSO 0%, Melanotan II 100%. activation, % at 8.9 µM. hit rate 31% among 2,400;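 active means mean activation across replicates above the hit cutoff set in the earlier primary screen, cut at about 8% in these data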
MOR-DOR barr ag: OPRM1-OPRD1 heterodimer agonism counter-screen; shares compounds with MC4R barr agon; U2OS PathHunter beta-arrestin, beta-gal luminescence; percent of deltorphin B response, DMSO zero; activation, % at 9.2 µM; hit rate 5.8% among 2,400;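 active means mean activation across replicates exceeds the hit threshold derived in the earlier primary screen, cut at about 18% in these data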
Numbers stand for hits. Sampled rows, rich in hits. Any-hit rate of the full collection: about 3.7%.

Screening Cc1cccc(N2C(=O)c3cccc4c(N)ccc(c34)C2=O)c1 returned MC4R antag cAMP inactive, MC4R barr agon inactive, EBI2 block inactive, Myeloid diff 2 inactive and Granule exo inh inactive.
Screening COc1cccc(-c2cnc3c(NC=O)cc(-c4cccc(C(=O)N(C)C)c4)cn23)c1 returned MC4R antag cAMP inactive, MC4R barr agon 31, EBI2 block inactive, Myeloid diff 2 inactive, Granule exo inh inactive, MC4R barr conf 21 and MOR-DOR barr ag inactive.
COc1cccc(CN(C(=O)c2cc3ccccc3oc2=O)C2CCS(=O)(=O)C2)c1 (centres undefined) was read as MC4R antag cAMP inactive, MC4R barr agon inactive, EBI2 block inactive, Myeloid diff 2 inactive and Granule exo inh inactive.
COc1ccc(CC(=O)NCc2n[nH]c(=S)n2-c2ccccc2OC)cc1 was read as MC4R antag cAMP inactive, MC4R barr agon inactive, EBI2 block inactive, Myeloid diff 2 inactive and Granule exo inh inactive.
Screening Nc1ccc(-c2cc(NC=O)c3ncc(-c4cccc(C(F)(F)F)c4)n3c2)cn1 returned MC4R antag cAMP inactive, MC4R barr agon 11, EBI2 block inactive, Myeloid diff 2 inactive, Granule exo inh inactive, MC4R barr conf inactive and MOR-DOR barr ag inactive.
`CN(C)c1cccc2c1c(NC(=O)c1ccc(Cl)cc1)nn2C` gave MC4R antag cAMP inactive, MC4R barr agon inactive, EBI2 block inactive, Myeloid diff 2 inactive and Granule exo inh inactive.
For O=C(Cc1cc(=O)oc2cc(O)ccc12)NC(Cc1ccc(Cl)cc1)C(=O)O (centres undefined) the results were MC4R antag cAMP inactive, MC4R barr agon inactive, EBI2 block inactive, Myeloid diff 2 inactive and Granule exo inh inactive.
Screening Cc1nn(C)cc1/C=N/NC(=O)CSc1ccccn1 returned MC4R antag cAMP inactive, MC4R barr agon inactive, EBI2 block inactive, Myeloid diff 2 inactive and Granule exo inh inactive.
`Cc1ccc(S(=O)(=O)Nc2ccc(-c3nc4ccc(C)cc4s3)cc2)cc1` gave MC4R antag cAMP inactive, MC4R barr agon 14, EBI2 block inactive, Myeloid diff 2 inactive, Granule exo inh inactive, MC4R barr conf 15 and MOR-DOR barr ag inactive.
Cc1ccc(S(=O)(=O)NCCNc2ccc(Br)c(C)c2)cc1 was read as MC4R antag cAMP inactive, MC4R barr agon 18.2, EBI2 block inactive, Myeloid diff 2 inactive, Granule exo inh inactive, MC4R barr conf inactive and MOR-DOR barr ag inactive.
For COc1cccc(/C=N/Nc2nnc3c(n2)[nH]c2ccccc23)c1OC the results were MC4R antag cAMP inactive, MC4R barr agon 11.0, EBI2 block inactive, Myeloid diff 2 inactive, Granule exo inh inactive, MC4R barr conf inactive and MOR-DOR barr ag inactive.
For O=C(NCC1OCCc2ccccc21)c1ccc(NC(=O)c2ccc(Cl)cc2Cl)cc1 (centres undefined) the results were MC4R antag cAMP inactive, MC4R barr agon 14.8, EBI2 block inactive, Myeloid diff 2 inactive, Granule exo inh inactive, MC4R barr conf inactive and MOR-DOR barr ag inactive.
CC(=O)c1ccc2c(c1)Cc1cc(C(C)=O)ccc1-2 was read as MC4R antag cAMP inactive, MC4R barr agon 14, EBI2 block inactive, Myeloid diff 2 inactive, Granule exo inh inactive, MC4R barr conf inactive and MOR-DOR barr ag inactive.
Screening Cc1cc(OCC(=O)N2CCN(c3cccc(Cl)c3)CC2)c2c(C)c(C)c(=O)oc2c1 returned MC4R antag cAMP inactive, MC4R barr agon inactive, EBI2 block inactive, Myeloid diff 2 inactive and Granule exo inh inactive.
For O=C(N/N=C\c1ccccc1F)c1ccc(-c2ccccc2)cc1 the results were MC4R antag cAMP inactive, MC4R barr agon 16.1, EBI2 block inactive, Myeloid diff 2 inactive, Granule exo inh inactive, MC4R barr conf inactive and MOR-DOR barr ag inactive.
For CCOc1ccc(-c2nc(N)ncc2Oc2ccccc2Br)c(O)c1 the results were MC4R antag cAMP inactive, MC4R barr agon inactive, EBI2 block inactive, Myeloid diff 2 inactive and Granule exo inh inactive.
For Cc1ccc(-c2cc(C(=O)OCC(=O)Nc3cc(C)on3)c3ccccc3n2)c(C)c1 the results were MC4R antag cAMP inactive, MC4R barr agon 11.7, EBI2 block inactive, Myeloid diff 2 inactive, Granule exo inh inactive, MC4R barr conf inactive and MOR-DOR barr ag inactive.
Screening CN(CC(=O)N(C)CC(=O)Nc1c(Cl)cccc1Cl)Cc1ccc(Br)s1 returned MC4R antag cAMP inactive, MC4R barr agon inactive, EBI2 block inactive, Myeloid diff 2 inactive and Granule exo inh inactive.
For O=C(CCl)N(Cc1ccccc1)c1ccccc1 the results were MC4R antag cAMP inactive, MC4R barr agon 20, EBI2 block inactive, Myeloid diff 2 inactive, Granule exo inh inactive, MC4R barr conf 15 and MOR-DOR barr ag 18.
Screening CCN1CCC(O)(/C=C/c2ccc(C(C)C)cc2)C(C(=O)/C=C/c2ccc(C(C)C)cc2)C1 (centres undefined) returned MC4R antag cAMP inactive, MC4R barr agon 12, EBI2 block inactive, Myeloid diff 2 inconclusive, Granule exo inh inactive, MC4R barr conf 17 and MOR-DOR barr ag inactive.
CCOC(=O)c1ccc(NC(=O)CSc2nnc(COc3ccccc3)n2C)cc1 was read as MC4R antag cAMP inactive, MC4R barr agon 11.4, EBI2 block inactive, Myeloid diff 2 inactive, Granule exo inh inactive, MC4R barr conf inactive and MOR-DOR barr ag inactive.
`O=C(CSc1nc(Cc2ccccc2)nc2ccccc12)Nc1ccc2c(c1)OCCO2` gave MC4R antag cAMP inactive, MC4R barr agon 14, EBI2 block inactive, Myeloid diff 2 inactive, Granule exo inh inactive, MC4R barr conf inactive and MOR-DOR barr ag inactive.
`CCN1C(=O)[C@@H]2[C@@H]3CN(S(=O)(=O)c4ccc(C)cc4)[C@@H](c4ccccc4Cl)[C@@H]3C(=O)C[C@@H]2C1=O` gave EBI2 block inactive, Myeloid diff 2 inactive and Granule exo inh inactive.
`CC(=O)COc1cc2c(-c3cc4ccccc4o3)cc(=O)oc2cc1C` gave MC4R antag cAMP inactive, MC4R barr agon 26, EBI2 block inactive, Myeloid diff 2 inactive, Granule exo inh inactive, MC4R barr conf inactive and MOR-DOR barr ag inactive.
Screening COc1ccc2sc(N(CCCN(C)C)C(=O)c3nc4ccccc4s3)nc2c1 returned MC4R antag cAMP inactive, MC4R barr agon 12.4, EBI2 block inactive, Myeloid diff 2 inactive, Granule exo inh inactive, MC4R barr conf 8.3 and MOR-DOR barr ag inactive.
Screening CCCCCCCNC(=O)C1(CC2CC(c3ccc(Cl)cc3)=NO2)CCNCC1 (centres undefined) returned MC4R antag cAMP inactive, MC4R barr agon 9.7, EBI2 block inactive, Myeloid diff 2 inconclusive, Granule exo inh inactive, MC4R barr conf 24.4 and MOR-DOR barr ag inactive.
`COCCN(C(=O)COC(=O)C1(C)CC1(Cl)Cl)c1c(N)n(Cc2ccccc2)c(=O)[nH]c1=O` (centres undefined) gave MC4R antag cAMP inactive, MC4R barr agon inactive, EBI2 block inactive, Myeloid diff 2 inactive and Granule exo inh inactive.
`C=C(C)COc1ccc(-c2nc(N)ncc2-c2ccc(Br)cc2)c(O)c1` gave MC4R antag cAMP inactive, MC4R barr agon inactive, EBI2 block inactive, Myeloid diff 2 inactive and Granule exo inh inactive.

Source: PubChem
